This note sets out measurements from PMC12541606 (Acta Pharmaceutica Sinica. B, 2025).

Numbered stars: 1 amine (or outer) side, 2 acyl side, 3 side chain; on linkers, the order of the positions; unused ones are H or OH. Bridge positions count the residues as written; N and C are the ends. Square brackets hold non-standard residues; d marks the D form. Peptide text beside a SMILES is read from it. I, II: the chains in the order shown. * marks the point of attachment. X1 = O=C([C@H](CCCCn1nnc2c1-c1ccccc1N([*:3])Cc1ccccc1-2)N[*:1])[*:2]; Dolaproine = CO[C@@H]([C@@H]1CCCN1)[C@@H](C)C(=O)O; Tyr(SO2F) = N[C@@H](Cc1ccc(OS(=O)(=O)F)cc1)C(=O)O; Dil = CC[C@H](C)[C@H](NC)[C@@H](CC(=O)O)OC; PABC = O=C(OCc1ccc(N[*:1])cc1)[*:2]; X2 = C[C@@H](N*)[C@@H](O)c1ccccc1; Cit = NC(=O)NCCC[C@H](N)C(=O)O; Suc = O=C(CCC(=O)[*:2])[*:1]; NMeV = CN[C@H](C(=O)O)C(C)C; AEEA = NCCOCCOCC(=O)O

Format in all cases: cell-based
The subject of one assay is MDA-MB-468 cells. The experiment in a line: Cell viability test. Conditions: 72 h, CCK-8.
The test system of the next assay is tubulin. Description: Immunofluorescent imaging of tubulin organization. As to conditions: MDA-MB-468 cells, 0 to 10 μmol/L, 24 h.
A further assay concerns caspase-3. Description: Western blotting of cleaved caspase-3. As to conditions: MDA-MB-468 cells, 24 h, 37 °C. In outline: (§1)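 MDA-MB-468 cells were seeded and grown 24 h at 37 °C, 5% CO2. PDC test compound was diluted from a 20 mmol/L stock to final 0, 0.1, 0.5, 1, 5 and 10 μmol/L and applied for 24 h. Cells were lysed in RIPA buffer with protease inhibitors and run on SDS-PAGE. Blots were probed for caspase-3, cleaved caspase-3, PARP and β-actin, detected by ECL and quantified by densitometry.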
A general note: A western blot detects proteins with antibodies after separation by electrophoresis.

The subject of assay [1] is poly ADP-ribose polymerase (PARP). The experiment in a line: Western blotting of cleaved PARP. As to conditions: MDA-MB-468 cells, 24 h, 37 °C. In outline: as §1

Consider `CC[C@H](C)[C@@H]([C@@H](CC(=O)N1CCC[C@H]1[C@H](OC)[C@@H](C)C(=O)N[C@H](C)[C@@H](O)c1ccccc1)OC)N(C)C(=O)[C@@H](NC(=O)[C@H](C(C)C)N(C)C(=O)OCc1ccc(NC(=O)[C@H](CCCNC(N)=O)NC(=O)[C@@H](NC(=O)CCC(=O)N2Cc3ccccc3-c3nnn(CCCC[C@H](NC(=O)COCCOCCNC(=O)COCCOCCNC(=O)[C@@H]4CSCC(=O)N[C@H](Cc5ccccc5)C(=O)NCC(=O)N[C@@H](CC(=O)O)C(=O)N[C@@H](Cc5ccccc5)C(=O)N[C@@H]([C@@H](C)CC)C(=O)N[C@@H](CCCNC(=N)N)C(=O)N[C@@H](CCCNC(=N)N)C(=O)N[C@@H](CC(C)C)C(=O)N[C@@H](C(C)C)C(=O)N5CCC[C@H]5C(=O)N[C@@H](CCCNC(=N)N)C(=O)N[C@@H](CC(C)C)C(=O)N4)C(N)=O)c3-c3ccccc32)C(C)C)cc1)C(C)C` [NP-N7-MMAE] (I: {CH2CO}-[dF]GDFIRRLVPRLC[AEEA][AEEA][X1]-NH2 / II: V[Cit][PABC][NMeV]V[Dil][Dolaproine]-X2; linker I:16-II:N via Suc; thioether I:N-I:13), for which, in the assay on MDA-MB-468 cells, the “area under the dose-response curve (AUC)” value is 433.7. Further, in the assay on tubulin, the “tubulin signal (in words)” value is recorded as “progressive, concentration-dependent reduction in tubulin signal”.
Take `CC[C@H](C)[C@@H]([C@@H](CC(=O)N1CCC[C@H]1[C@H](OC)[C@@H](C)C(=O)N[C@H](C)[C@@H](O)c1ccccc1)OC)N(C)C(=O)[C@@H](NC(=O)[C@H](C(C)C)N(C)C(=O)OCc1ccc(NC(=O)[C@H](CCCNC(N)=O)NC(=O)[C@@H](NC(=O)CCC(=O)N2Cc3ccccc3-c3nnn(CCCC[C@H](NC(=O)COCCOCCNC(=O)COCCOCCNC(=O)[C@@H]4CSCC(=O)N[C@H](Cc5ccccc5)C(=O)N[C@@H](Cc5ccc(OS(=O)(=O)F)cc5)C(=O)N[C@@H](CC(N)=O)C(=O)N[C@@H](C)C(=O)N[C@@H](Cc5ccccc5)C(=O)N5CCC[C@H]5C(=O)N[C@@H](C(C)C)C(=O)N[C@@H](CCCNC(=N)N)C(=O)N[C@@H](Cc5ccc(O)cc5)C(=O)N[C@@H](CC(C)C)C(=O)N[C@@H](CCCCN)C(=O)N[C@@H](CCCNC(=N)N)C(=O)N[C@@H](Cc5c[nH]c6ccccc56)C(=O)N4)C(N)=O)c3-c3ccccc32)C(C)C)cc1)C(C)C` [CP-N9-MMAE] (I: {CH2CO}-[dF][Tyr(SO2F)]NAFPVRYLKRWC[AEEA][AEEA][X1]-NH2 / II: V[Cit][PABC][NMeV]V[Dil][Dolaproine]-X2; linker I:17-II:N via Suc; thioether I:N-I:14): the “area under the dose-response curve (AUC)” value with MDA-MB-468 cells came to 215.2. Further, the “tubulin signal (in words)” value with tubulin is reported as “progressive, concentration-dependent reduction in tubulin signal”.
Consider `CC[C@H](C)[C@@H]([C@@H](CC(=O)N1CCC[C@H]1[C@H](OC)[C@@H](C)C(=O)N[C@H](C)[C@@H](O)c1ccccc1)OC)N(C)C(=O)[C@@H](NC(=O)[C@H](C(C)C)N(C)C(=O)OCc1ccc(NC(=O)[C@H](CCCNC(N)=O)NC(=O)[C@@H](NC(=O)CCC(=O)N2Cc3ccccc3-c3nnn(CCCC[C@H](NC(=O)COCCOCCNC(=O)COCCOCCNC(=O)[C@@H]4CSCC(=O)N[C@H](Cc5ccccc5)C(=O)N[C@@H](Cc5ccc(OS(=O)(=O)F)cc5)C(=O)N[C@@H](CC(N)=O)C(=O)N[C@@H](C)C(=O)N[C@@H](Cc5ccccc5)C(=O)N5CCC[C@H]5C(=O)N[C@@H](C(C)C)C(=O)N[C@@H](CCCNC(=N)N)C(=O)N[C@@H](Cc5ccc(O)cc5)C(=O)N[C@@H](CC(C)C)C(=O)N[C@@H](CCCCN)C(=O)N[C@@H](CCCCN)C(=O)N[C@@H](Cc5c[nH]c6ccccc56)C(=O)N4)C(N)=O)c3-c3ccccc32)C(C)C)cc1)C(C)C` [CP-N1-MMAE] (I: {CH2CO}-[dF][Tyr(SO2F)]NAFPVRYLKKWC[AEEA][AEEA][X1]-NH2 / II: V[Cit][PABC][NMeV]V[Dil][Dolaproine]-X2; linker I:17-II:N via Suc; thioether I:N-I:14), for which the “area under the dose-response curve (AUC)” value with MDA-MB-468 cells is 173.3. Moreover, the “cleavage product of caspase-3, fold relative to untreated controls” value in the assay on caspase-3 turned out to be 5 fold. In assay [1], the “cleavage product of PARP, fold relative to untreated controls” value stood at 1.5 fold. Also, in the assay on tubulin, the “tubulin signal (in words)” value was “progressive, concentration-dependent reduction in tubulin signal”.
